Tests used:
[1] = target: Serine/threonine-protein kinase LATS2 (Homo sapiens) (UniProt Q9NRM7); experiment: Inhibition of LATS2 at 3 uM
[2] = target: Serine/threonine-protein kinase 10 (Homo sapiens) (UniProt O94804); experiment: Inhibition of LOK at 3 uM
[3] = target: Mitogen-activated protein kinase kinase kinase 12 (DLK) (Homo sapiens) (UniProt Q12852); experiment: Inhibition of DLK at 3 uM
[4] = target: Phosphorylase b kinase gamma catalytic chain, skeletal muscle/heart isoform (Homo sapiens) (UniProt Q16816); experiment: Inhibition of PHKG1 at 3 uM
hERG (KCNH2) = hERG (KCNH2) (Homo sapiens, UniProt Q12809); experiment: Inhibition of human ERG at 3 uM
Outline: (§1)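 Counter-screen binding/enzyme panel at single 3 μM, n=2; results as percent inhibition. Species per target as listed (rat NMDA, GABAA sites; human receptors, transporters; rabbit ACE).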

[5] = target: Calcium/calmodulin-dependent protein kinase type 1G (Homo sapiens) (UniProt Q96NX5); experiment: Inhibition of CAMK1G at 3 uM
in vivo = conditions: Sprague-Dawley, rat, plasma, iv, 1 mg/kg
[6] = target: Histamine H3 receptor (Homo sapiens) (UniProt Q9Y5N1); experiment: Inhibition of human histamine H3 receptor at 3 uM; outline: as §1
[7] = target: Atypical kinase COQ8A, mitochondrial (Homo sapiens) (UniProt Q8NI60); experiment: Inhibition of ADCK3 at 3 uM
Atypical kinase COQ8A, mitochondrial (Homo sapiens), sequence (Q8NI60 163-647 limits assumed): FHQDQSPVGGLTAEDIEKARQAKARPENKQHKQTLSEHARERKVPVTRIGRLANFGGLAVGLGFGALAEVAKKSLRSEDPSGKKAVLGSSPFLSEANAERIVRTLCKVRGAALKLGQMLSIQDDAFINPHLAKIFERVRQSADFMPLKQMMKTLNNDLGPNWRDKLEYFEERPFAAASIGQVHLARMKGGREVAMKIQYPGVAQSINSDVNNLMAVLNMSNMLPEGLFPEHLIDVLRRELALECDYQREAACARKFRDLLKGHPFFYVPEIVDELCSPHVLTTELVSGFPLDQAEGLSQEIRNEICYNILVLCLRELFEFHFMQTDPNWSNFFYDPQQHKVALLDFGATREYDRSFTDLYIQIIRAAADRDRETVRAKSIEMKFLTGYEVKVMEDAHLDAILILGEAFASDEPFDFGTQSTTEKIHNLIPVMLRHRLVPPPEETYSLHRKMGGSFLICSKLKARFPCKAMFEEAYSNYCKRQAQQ

[8] = target: Cyclin-dependent kinase 11A (Homo sapiens) (UniProt Q9UQ88); experiment: Inhibition of CDC2L2 at 3 uM
[9] = target: 5'-AMP-activated protein kinase catalytic subunit alpha-2 (Homo sapiens) (UniProt P54646); experiment: Inhibition of AMPKalpha2 at 3 uM
[10] = target: Serine/threonine-protein kinase PAK 4 (Homo sapiens) (UniProt O96013); experiment: Inhibition of PAK4 at 3 uM
[11] = target: Pro-epidermal growth factor (Homo sapiens) (UniProt P01133); experiment: Inhibition of human EGF at 3 uM; outline: as §1
[12] = target: RAC-alpha serine/threonine-protein kinase (Homo sapiens, UniProt P31749); experiment: Inhibition of AKT1 after 55 mins
RAC-alpha serine/threonine-protein kinase, sequence (P31749 whole entry): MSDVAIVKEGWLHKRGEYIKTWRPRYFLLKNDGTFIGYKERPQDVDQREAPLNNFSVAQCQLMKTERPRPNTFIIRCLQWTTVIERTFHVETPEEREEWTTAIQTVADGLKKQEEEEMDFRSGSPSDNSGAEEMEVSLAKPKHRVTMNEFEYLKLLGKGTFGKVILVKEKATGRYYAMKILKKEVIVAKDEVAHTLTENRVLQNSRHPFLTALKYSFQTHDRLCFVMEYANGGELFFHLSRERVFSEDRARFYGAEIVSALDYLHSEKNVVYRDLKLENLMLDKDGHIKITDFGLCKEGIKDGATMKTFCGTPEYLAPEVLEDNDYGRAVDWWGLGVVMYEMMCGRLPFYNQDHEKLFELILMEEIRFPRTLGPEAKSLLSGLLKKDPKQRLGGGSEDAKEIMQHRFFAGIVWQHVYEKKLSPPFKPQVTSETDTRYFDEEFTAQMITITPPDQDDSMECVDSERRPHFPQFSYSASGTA

[13] = target: Mitogen-activated protein kinase 11 (Homo sapiens) (UniProt Q15759); experiment: Inhibition of p38-beta at 3 uM
[14] = target: Receptor tyrosine-protein kinase erbB-2 (Homo sapiens) (UniProt P04626); experiment: Inhibition of ERBB2 at 3 uM
Outline: (§2)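 Single-concentration kinase panel scoring: each value is the percentage of enzyme activity remaining relative to a DMSO-only control. An activity statistically indistinct from DMSO control was scored "no hit".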

[15] = target: Mitogen-activated protein kinase 9 (Homo sapiens) (UniProt P45984); experiment: Inhibition of JNK2 at 3 uM
Rattus norvegicus [16] = species: Rattus norvegicus; conditions: 3 uM
[17] = target: Glycogen synthase kinase-3 alpha (Homo sapiens) (UniProt P49840); experiment: Inhibition of GSK3A at 3 uM
Glycogen synthase kinase-3 alpha (Homo sapiens), sequence (P49840 2-483 limits assumed): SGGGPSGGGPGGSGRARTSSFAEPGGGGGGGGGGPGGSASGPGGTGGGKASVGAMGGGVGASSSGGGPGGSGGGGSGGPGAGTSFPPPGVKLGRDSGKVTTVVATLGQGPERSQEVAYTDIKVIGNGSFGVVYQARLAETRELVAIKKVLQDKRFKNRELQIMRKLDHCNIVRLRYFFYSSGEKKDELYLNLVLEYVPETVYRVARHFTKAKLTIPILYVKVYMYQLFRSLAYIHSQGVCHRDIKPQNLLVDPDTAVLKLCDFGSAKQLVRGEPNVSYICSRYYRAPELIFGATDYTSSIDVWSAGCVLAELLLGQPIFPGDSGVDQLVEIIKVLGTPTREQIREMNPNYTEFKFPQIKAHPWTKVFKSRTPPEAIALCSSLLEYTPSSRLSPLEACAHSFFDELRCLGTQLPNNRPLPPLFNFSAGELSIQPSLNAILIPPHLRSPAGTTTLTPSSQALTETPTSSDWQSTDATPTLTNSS

[18] = target: Serine/threonine-protein kinase 24 (Homo sapiens) (UniProt Q9Y6E0); experiment: Inhibition of MST3 at 3 uM
[19] = target: cAMP-dependent protein kinase catalytic subunit PRKX (Homo sapiens) (UniProt P51817); experiment: Inhibition of PRKX at 3 uM
Rattus norvegicus [20] = species: Rattus norvegicus; conditions: 3 uM; remark: listed apart in the source
[21] = target: Tyrosine-protein kinase receptor UFO (Homo sapiens) (UniProt P30530); experiment: Inhibition of AXL at 3 uM
[22] = target: Tyrosine-protein kinase Mer (Homo sapiens) (UniProt Q12866); experiment: Inhibition of MERTK at 3 uM
[23] = target: Sodium-dependent noradrenaline transporter (Homo sapiens) (UniProt P23975); experiment: Inhibition of human NET at 3 uM; outline: as §1
Rattus norvegicus [24] = species: Rattus norvegicus; conditions: 3 uM; remark: listed apart in the source
[25] = target: Prostaglandin E2 receptor EP4 subtype (Homo sapiens) (UniProt P35408); experiment: Inhibition of human prostanoid EP4 receptor at 3 uM; outline: as §1
[26] = target: MAP/microtubule affinity-regulating kinase 3 (Homo sapiens) (UniProt P27448); experiment: Inhibition of MARK3 at 3 uM
[27] = target: Mitogen-activated protein kinase kinase kinase kinase 2 (Homo sapiens) (UniProt Q12851); experiment: Inhibition of MAP4K2 at 3 uM
[28] = target: Serine/threonine-protein kinase MRCK gamma (Homo sapiens) (UniProt Q6DT37); experiment: Inhibition of DMPK2 at 3 uM
[29] = target: Dual specificity testis-specific protein kinase 1 (Homo sapiens) (UniProt Q15569); experiment: Inhibition of TESK1 at 3 uM
[30] = target: Endothelin-1 receptor (Homo sapiens) (UniProt P25101); experiment: Inhibition of human endothelin ETA receptor at 3 uM; outline: as §1
[31] = target: Cyclin-dependent kinase 8 (Homo sapiens) (UniProt P49336); experiment: Inhibition of CDK8 at 3 uM
[32] = target: Casein kinase I isoform delta (Homo sapiens) (UniProt P48730); experiment: Inhibition of CSNK1D at 3 uM
Casein kinase I isoform delta (Homo sapiens), sequence (P48730 whole entry, looked up, canonical isoform): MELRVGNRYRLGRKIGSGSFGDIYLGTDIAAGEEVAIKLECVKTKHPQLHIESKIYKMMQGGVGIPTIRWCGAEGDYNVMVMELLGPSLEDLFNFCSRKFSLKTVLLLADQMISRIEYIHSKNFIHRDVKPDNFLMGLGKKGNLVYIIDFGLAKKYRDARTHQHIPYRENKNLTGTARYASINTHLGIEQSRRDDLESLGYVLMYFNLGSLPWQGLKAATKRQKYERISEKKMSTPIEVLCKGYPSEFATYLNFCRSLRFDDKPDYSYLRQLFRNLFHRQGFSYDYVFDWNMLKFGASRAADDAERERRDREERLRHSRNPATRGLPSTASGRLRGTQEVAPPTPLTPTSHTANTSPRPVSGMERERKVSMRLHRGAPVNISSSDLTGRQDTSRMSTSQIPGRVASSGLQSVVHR

[33] = target: Mitogen-activated protein kinase kinase kinase 11 (Homo sapiens) (UniProt Q16584); experiment: Inhibition of MLK3 at 3 uM
[34] = target: Dual specificity protein kinase CLK3 (Homo sapiens) (UniProt P49761); experiment: Inhibition of CLK3 at 3 uM
Dual specificity protein kinase CLK3 (Homo sapiens), sequence (P49761 whole entry, looked up): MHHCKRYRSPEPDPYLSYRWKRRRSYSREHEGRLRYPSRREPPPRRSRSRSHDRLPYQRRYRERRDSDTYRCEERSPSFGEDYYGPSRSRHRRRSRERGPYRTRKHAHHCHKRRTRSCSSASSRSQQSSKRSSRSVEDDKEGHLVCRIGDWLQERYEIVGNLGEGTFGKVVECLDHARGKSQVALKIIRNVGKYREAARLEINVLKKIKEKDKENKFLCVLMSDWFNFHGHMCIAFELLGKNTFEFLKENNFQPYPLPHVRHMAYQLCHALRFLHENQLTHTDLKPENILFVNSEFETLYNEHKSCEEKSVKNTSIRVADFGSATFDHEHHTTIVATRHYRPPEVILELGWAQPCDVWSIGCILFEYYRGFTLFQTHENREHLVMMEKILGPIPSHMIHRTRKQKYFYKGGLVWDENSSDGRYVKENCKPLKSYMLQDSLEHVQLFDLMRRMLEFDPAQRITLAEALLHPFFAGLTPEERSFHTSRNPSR

[35] = target: Receptor tyrosine-protein kinase erbB-4 (Homo sapiens) (UniProt Q15303); experiment: Inhibition of ERBB4 at 3 uM; outline: as §2
[36] = target: NT-3 growth factor receptor (Homo sapiens) (UniProt Q16288); experiment: Inhibition of TRKC at 3 uM
[37] = target: Homeodomain-interacting protein kinase 1 (Homo sapiens) (UniProt Q86Z02); experiment: Inhibition of HIPK1 at 3 uM
Homeodomain-interacting protein kinase 1 (Homo sapiens), sequence (Q86Z02 whole entry, looked up): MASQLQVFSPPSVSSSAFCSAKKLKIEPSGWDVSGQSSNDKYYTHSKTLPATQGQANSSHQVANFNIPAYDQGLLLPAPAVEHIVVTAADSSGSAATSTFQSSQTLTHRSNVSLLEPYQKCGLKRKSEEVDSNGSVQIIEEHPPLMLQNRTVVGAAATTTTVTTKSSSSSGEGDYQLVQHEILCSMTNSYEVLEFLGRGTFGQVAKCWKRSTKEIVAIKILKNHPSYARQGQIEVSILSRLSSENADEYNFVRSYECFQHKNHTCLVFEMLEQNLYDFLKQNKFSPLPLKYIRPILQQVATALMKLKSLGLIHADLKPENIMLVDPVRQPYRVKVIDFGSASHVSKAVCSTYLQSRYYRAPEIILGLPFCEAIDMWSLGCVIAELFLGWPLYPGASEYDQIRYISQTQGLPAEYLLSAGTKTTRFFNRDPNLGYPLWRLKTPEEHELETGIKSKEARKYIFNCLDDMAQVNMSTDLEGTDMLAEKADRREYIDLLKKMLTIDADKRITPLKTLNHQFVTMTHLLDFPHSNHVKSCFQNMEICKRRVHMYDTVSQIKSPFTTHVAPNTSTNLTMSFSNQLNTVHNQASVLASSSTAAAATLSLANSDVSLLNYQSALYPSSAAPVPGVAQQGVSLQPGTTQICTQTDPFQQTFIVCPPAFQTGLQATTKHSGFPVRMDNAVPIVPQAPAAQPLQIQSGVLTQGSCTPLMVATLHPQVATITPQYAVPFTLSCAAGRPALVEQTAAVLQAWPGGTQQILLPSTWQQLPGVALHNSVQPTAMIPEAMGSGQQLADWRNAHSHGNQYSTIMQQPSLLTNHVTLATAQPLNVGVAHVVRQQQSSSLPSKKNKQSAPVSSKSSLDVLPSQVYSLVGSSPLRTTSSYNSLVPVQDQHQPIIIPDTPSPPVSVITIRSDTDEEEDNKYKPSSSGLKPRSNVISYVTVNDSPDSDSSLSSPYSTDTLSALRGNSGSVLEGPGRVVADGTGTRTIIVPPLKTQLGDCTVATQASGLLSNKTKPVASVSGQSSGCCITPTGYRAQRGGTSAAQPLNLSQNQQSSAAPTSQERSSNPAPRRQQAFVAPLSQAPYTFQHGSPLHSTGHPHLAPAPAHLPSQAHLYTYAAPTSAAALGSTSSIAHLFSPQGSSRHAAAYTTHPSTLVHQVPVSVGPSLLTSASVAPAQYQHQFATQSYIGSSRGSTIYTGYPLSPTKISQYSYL

Rattus norvegicus [38] = species: Rattus norvegicus; conditions: 3 uM; remark: listed apart in the source
[39] = target: Phosphatidylinositol 5-phosphate 4-kinase type-2 beta (Homo sapiens) (UniProt P78356); experiment: Inhibition of PIP5K2B at 3 uM
[40] = target: Mitogen-activated protein kinase kinase kinase 3 (Homo sapiens) (UniProt Q99759); experiment: Inhibition of MAP3K3 at 3 uM
[41] = target: Tyrosine-protein kinase Yes (Homo sapiens) (UniProt P07947); experiment: Inhibition of YES at 3 uM
Tyrosine-protein kinase Yes (Homo sapiens), sequence (P07947 2-543 limits assumed): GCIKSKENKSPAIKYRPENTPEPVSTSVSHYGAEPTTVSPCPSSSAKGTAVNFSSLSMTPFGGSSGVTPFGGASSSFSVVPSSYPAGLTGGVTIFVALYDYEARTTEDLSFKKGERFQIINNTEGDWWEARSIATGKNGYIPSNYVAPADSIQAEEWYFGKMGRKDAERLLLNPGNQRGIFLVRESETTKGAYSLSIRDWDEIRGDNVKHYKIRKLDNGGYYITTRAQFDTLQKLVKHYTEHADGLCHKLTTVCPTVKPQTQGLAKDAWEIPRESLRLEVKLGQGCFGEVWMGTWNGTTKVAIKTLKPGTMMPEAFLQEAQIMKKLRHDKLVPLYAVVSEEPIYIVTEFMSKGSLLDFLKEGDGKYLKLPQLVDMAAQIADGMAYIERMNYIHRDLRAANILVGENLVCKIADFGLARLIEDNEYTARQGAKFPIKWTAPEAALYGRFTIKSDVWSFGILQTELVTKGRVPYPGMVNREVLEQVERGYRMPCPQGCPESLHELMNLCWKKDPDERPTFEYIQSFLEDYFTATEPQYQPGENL

[42] = target: Acetylcholine receptor subunit alpha (Homo sapiens) (UniProt P02708); experiment: Displacement of bungarotoxin from human nAChR alpha1 receptor at 3 uM
Outline: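 Counter-screen of human nicotinic α1 receptor binding, assayed by bungarotoxin displacement.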

[43] = target: Tyrosine-protein kinase ITK/TSK (Homo sapiens) (UniProt Q08881); experiment: Inhibition of ITK at 3 uM
Tyrosine-protein kinase ITK/TSK (Homo sapiens), sequence (Q08881 whole entry): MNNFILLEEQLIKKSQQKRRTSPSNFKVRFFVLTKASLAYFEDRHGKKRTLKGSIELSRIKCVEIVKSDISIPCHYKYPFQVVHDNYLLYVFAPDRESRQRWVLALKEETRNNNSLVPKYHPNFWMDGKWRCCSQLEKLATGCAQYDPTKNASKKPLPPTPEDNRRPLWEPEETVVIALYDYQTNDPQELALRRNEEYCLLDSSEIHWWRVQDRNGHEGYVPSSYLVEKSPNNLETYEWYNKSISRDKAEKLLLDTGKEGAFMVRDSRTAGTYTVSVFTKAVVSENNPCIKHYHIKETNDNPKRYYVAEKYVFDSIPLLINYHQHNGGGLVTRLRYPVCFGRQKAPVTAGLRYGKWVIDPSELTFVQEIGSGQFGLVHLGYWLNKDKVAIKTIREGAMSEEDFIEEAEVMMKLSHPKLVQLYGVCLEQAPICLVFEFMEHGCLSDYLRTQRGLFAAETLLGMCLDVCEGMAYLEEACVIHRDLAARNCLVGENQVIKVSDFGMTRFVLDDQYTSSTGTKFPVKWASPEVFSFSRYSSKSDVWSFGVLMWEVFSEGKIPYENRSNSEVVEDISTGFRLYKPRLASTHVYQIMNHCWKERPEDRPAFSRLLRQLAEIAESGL

[44] = test system: Tyrosine-protein kinase ABL1 (Homo sapiens), P00519 [H396P]; experiment: Inhibition of ABL1 H396P mutant at 3 uM

CN(C)CCOc1cc(-c2cn[nH]c2)ccc1NC(=O)C1COc2ccccc2O1 (stereo unspecified) [SR-3677]
inhibition [1]: 88% | inhibition [2]: < 10% | inhibition [3]: < 10% | inhibition [4]: < 10% | inhibition at 3 µM (hERG (KCNH2)): 31% | inhibition [5]: < 10% | AUC (in vivo): 0.7 µM·h | inhibition [6]: -2% | inhibition [7]: < 10% | inhibition [8]: < 10% | inhibition [9]: < 10% | inhibition [10]: < 10% | inhibition [11]: -1% | IC50 [12]: 7.49 µM | inhibition [13]: < 10% | inhibition [14]: < 10% | inhibition [15]: < 10% | inhibition (Rattus norvegicus [16]): 17% | inhibition [17]: < 10% | inhibition [18]: < 10% | inhibition [19]: < 10% | inhibition (Rattus norvegicus [20]): 47% | inhibition [21]: < 10% | inhibition [22]: < 10% | inhibition [23]: 16% | inhibition (Rattus norvegicus [24]): -1% | inhibition [25]: 5% | inhibition [26]: < 10% | inhibition [27]: < 10% | inhibition [28]: < 10% | inhibition [29]: < 10% | inhibition [30]: 1% | inhibition [31]: < 10% | inhibition [32]: < 10% | inhibition [33]: < 10% | inhibition [34]: < 10% | inhibition [35]: < 10% | inhibition [36]: < 10% | inhibition [37]: < 10% | inhibition (Rattus norvegicus [38]): -6% | inhibition [39]: < 10% | inhibition [40]: < 10% | inhibition [41]: < 10% | inhibition [42]: 7% | inhibition [43]: < 10% | inhibition [44]: < 10%

Source: ChEMBL document CHEMBL1142492 (J Med Chem, 2008)
